Like-named read-outs stand apart in the source and are kept apart here.
Legend:
σ1 receptor = σ1 receptor (Homo sapiens, UniProt Q99720); assay: Competition binding versus σ1 receptor; conditions: read-out: Ki (nM) σ1
human σ2 receptor = human σ2 receptor (Homo sapiens, UniProt Q5BJF2); assay: Competition binding of [3H]-DTG in Expi293 membranes expressing σ2 receptor; conditions: for Selectivity (σ1/σ2): ratio of σ1 Ki to σ2 Ki
Summary of the method: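 σ2-expressing Expi293 membranes were made by osmotic lysis (20 mM HEPES pH 7.5, 2 mM MgCl2), spun at 20,000 × g, and kept in 50 mM Tris pH 8.0 at −80 °C. Assay buffer: 50 mM Tris pH 8.0, 0.1% BSA, 10 nM [3H]-DTG and graded competitor; 37 °C, 90 min. 10 μM haloperidol set nonspecific binding. Filtration, scintillation counting; Ki by Cheng-Prusoff using measured probe Kd.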

[1] = Pharmacokinetics in male CD-1 mice, plasma and brain; type: in vivo; conditions: 10 mg/kg subcutaneous
SNI mice = assay: Spared nerve injury; type: in vivo; conditions: for anti-allodynic effect, mechanical thresholds versus vehicle: systemic (subcutaneous) administration to SNI mice
Summary of the method: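 Spared nerve injury under isoflurane: two sciatic branches ligated and transected, sural nerve intact; mice tested 7–14 days later. Test compound (10, 20 or 30 mg/kg) or vehicle (saline, cyclodextrin, kolliphor) given subcutaneously, random assignment. Hindpaw von Frey thresholds by up-down method at 1, 24, 48 h. Thresholds normalized to each mouse's post-SNI baseline; n = 5–10; ANOVA with Dunnett's test.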

[2] = tested on: σ2 mutants (His21, Gln77); assay: Competition binding in σ2 receptor mutants disrupting water coordination; design: species or system human
Summary of the method: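 Expi293 membranes carrying wild-type or mutant σ2 (lysed osmotically in 20 mM HEPES pH 7.5, 2 mM MgCl2; pellet at 20,000 × g), in 50 mM Tris pH 8.0, 0.1% BSA, with 10 nM [3H]-DTG and graded competitor. Incubated 37 °C, 90 min, shaking. Filtered on PEI-soaked glass fibre, scintillation counted. Nonspecific binding with 10 μM haloperidol. Ki by Cheng-Prusoff; three technical replicates, mean ± SEM.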

mice = assay: Rotarod; type: in vivo; conditions: 1 hour or 24 hours post-injection; Z1665845742 10 mg/kg, Z4857158944 20 mg/kg, Z4446724338 10 mg/kg
[3] = read-out: Ki (nM) σ2, competition with 10 nM [3H]-DTG

Chain of human σ2 receptor (Q5BJF2 whole entry): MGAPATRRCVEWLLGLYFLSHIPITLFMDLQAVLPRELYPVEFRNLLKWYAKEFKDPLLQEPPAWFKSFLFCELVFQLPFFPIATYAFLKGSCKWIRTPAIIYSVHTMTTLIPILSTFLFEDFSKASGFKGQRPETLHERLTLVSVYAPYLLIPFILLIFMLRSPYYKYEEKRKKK
Chain of σ1 receptor (Q99720 whole entry, species assumed): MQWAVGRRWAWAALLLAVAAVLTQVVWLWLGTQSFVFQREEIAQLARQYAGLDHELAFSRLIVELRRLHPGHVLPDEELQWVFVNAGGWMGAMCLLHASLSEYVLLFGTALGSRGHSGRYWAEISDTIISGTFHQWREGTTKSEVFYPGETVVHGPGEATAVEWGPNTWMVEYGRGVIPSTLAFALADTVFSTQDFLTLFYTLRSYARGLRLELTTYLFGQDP

| Structure (SMILES) | Ki (σ1 receptor) [nM] | Selectivity (σ1/σ2) (human σ2 receptor) | Ki (human σ2 receptor; [3]) [nM] | other results |
| --- | --- | --- | --- | --- |
| C[C@@H](C(=O)N(C)Cc1cccc(F)c1)N1CC=C(c2c[nH]c3ncccc23)CC1 [ZINC000533478938] | 1470 | 43 | 34.5 |  |
| COc1cccc2c1CCCC2CCCN1CCN(C2CCCCC2)CC1 (stereo not shown) [PB28, reference compound] |  |  |  | AUC0→t (AUClast) ([1]; brain): 229000 ng·min/mL (g); AUC0→∞ (AUCinf_obs) ([1]; brain): 240000 ng·min/mL (g); Cmax ([1]; brain): 948 ng/mL (g); Kel (Lambda_z) ([1]; brain): 0.00706 min⁻¹; T1/2 (HL_Lambda_z) ([1]; brain): 1.64 h; Tmax ([1]; brain): 1 h; AUC0→t (AUClast) ([1]; plasma): 8640 ng·min/mL (g); AUC0→∞ (AUCinf_obs) ([1]; plasma): 45900 ng·min/mL (g); Cmax ([1]; plasma): 42 ng/mL (g); Kel (Lambda_z) ([1]; plasma): 0.000937 min⁻¹; T1/2 (HL_Lambda_z) ([1]; plasma): 12.3 h; Tmax ([1]; plasma): 1 h; mice in which anti-allodynic effects were observed (SNI mice; systemic injection, 30 mg/kg): 60% |
| C1=C(c2c[nH]c3ncccc23)CCN(CCCc2ccccc2)C1 [Z1241145220] |  |  |  | Ki (human σ2 receptor; read-out: σ2 Ki (affinity)): 3.7 nM; reduction of affinity on mutation ([2]; Gln77 mutant versus wild-type σ2): about 10 fold; reduction of affinity on mutation ([2]; His21 mutant versus wild-type σ2): about 10 fold |
| CCCN1CCC=C(c2cc(-c3ccc(C)cc3)no2)C1 [PD-144418] |  |  |  | anti-allodynic effect, mechanical thresholds versus vehicle (SNI mice): anti-allodynia; anti-allodynia 24 or 48 hours post-injection (SNI mice; tested at 1, 24 and 48 hours after dosing): not sustained |
| CC(C)(NCc1ccc2c(c1)OCCO2)[C@H](O)c1ccccc1 [ZINC000895657866] | 990 | 46 | 21.4 |  |
| OC(CCc1ccccc1)CN1CCC(c2nnc3ccccn23)CC1 (stereo not shown) [Z1665798906] |  |  |  | σ2 activity in words (human σ2 receptor): σ2 inactive |
| OC(CCc1ccccc1)CN1CC=C(c2c[nH]c3ncccc23)CC1 (stereo not shown) [Z1665845742] |  |  |  | AUC0→t (AUClast) ([1]; brain): 436000 ng·min/mL (g); AUC0→∞ (AUCinf_obs) ([1]; brain): 509000 ng·min/mL (g); Cmax ([1]; brain): 3150 ng/mL (g); Kel (Lambda_z) ([1]; brain): 0.000928 min⁻¹; T1/2 (HL_Lambda_z) ([1]; brain): 12.4 h; Tmax ([1]; brain): 0.333 h; AUC0→t (AUClast) ([1]; plasma): 99000 ng·min/mL (g); AUC0→∞ (AUCinf_obs) ([1]; plasma): 112000 ng·min/mL (g); Cmax ([1]; plasma): 968 ng/mL (g); Kel (Lambda_z) ([1]; plasma): 0.00374 min⁻¹; T1/2 (HL_Lambda_z) ([1]; plasma): 3.08 h; Tmax ([1]; plasma): 0.333 h; selectivity for σ2 over σ1 (human σ2 receptor): 47 fold; Ki (human σ2 receptor; read-out: σ2 Ki (affinity)): 5 nM; anti-allodynic effect, mechanical thresholds versus vehicle (SNI mice): anti-allodynic; sedation or motor impairment on the rotarod (mice): No sedation or motor impairment |
| c1ccc(CCCN2CCC(c3nnc4ccccn34)CC2)cc1 [Z163048780] |  |  |  | Ki (human σ2 receptor; read-out: σ2 Ki (affinity)): > 10000 nM |
| C1=C(c2c[nH]c3ccccc23)CCN(CCCc2ccccc2)C1 [Z295861754] |  |  |  | decrease in σ2 affinity (human σ2 receptor; versus parent Z1241145220): 8 fold |

Further lines, with some results ahead:

| Ki (σ1 receptor) [nM] | Selectivity (σ1/σ2) (human σ2 receptor) | Ki (human σ2 receptor; [3]) [nM] | Structure (SMILES) | other results |
| --- | --- | --- | --- | --- |
| 1.7 | 0.3 | 5.2 | CC[C@@H](CO)N1CCC(CCc2ccc(F)cc2F)CC1 [ZINC001460312963] |  |
| 1.6 | 0.1 | 27 | Fc1c(CN2CCN(C[C@@H]3CCCO3)CC2)ccc(Br)c1Cl [ZINC001237901728] |  |
| 53 | 11.3 | 4.7 | O[C@@H](COCc1ccccc1F)CN1CC(Cc2ccccc2C(F)(F)F)C1 [ZINC001254761628] |  |
| 4.6 | 0.1 | 67.8 | Cc1ccc(CC2CN(CC3(O)CCSCC3)C2)cc1 [ZINC000656714762] |  |
| 4.9 | 2 | 2.4 | CC1CCC(O)(CN2CC(Cc3ccc(F)c(F)c3)C2)CC1 (stereo not shown) [ZINC000548355486] |  |
| 128 | 30 | 4.3 | C[C@@H](c1ccccc1)[C@@H](O)CN1CCC(c2c[nH]c3ncccc23)CC1 [ZINC000450573233] |  |
| 13.4 | 5.6 | 2.4 | CC(C)CCO[C@@H]1CCN(C[C@H]2CC3(CCCCC3)CO2)C1 [ZINC001196519317] |  |
| 1190 | 18 | 67.3 | O[C@@]1(CNCc2cccc3c2OCC3)CCc2ccccc21 [ZINC000921927365] |  |
| 2.9 | 0.1 | 33.7 | Cc1ccc([C@H]2CCN(CC3(O)CCC3)C2)c(C)c1 [ZINC000348332392] |  |
| 32.7 | 4.9 | 6.7 | N/C(=N\Cc1ccc(F)cc1Br)NCC1CCC1 [ZINC000170908795] |  |
| 16.2 | 1.6 | 10 | Cc1ccc(CCC2CCN(C(=O)CN3C[C@@H]4CC[C@@H](O)[C@H]4C3)CC2)cc1 [ZINC000544117725] |  |

— paper PMC8867396 (Nature, 2021)
